# SR-BI HDL uptake = blocks mouse SR-BI lipid uptake from DiI-HDL. Q61009. ldlA[mSR-BI] CHO cells, DiI-HDL uptake fluorescence, 3 h. inhibition, % at 12.5 µM. 320,000 tested, 0.96% active;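 active = mean replicate inhibition of at least 70% and a set share of replicates each scoring 70 or more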;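 note: 0% = median of neutral control wells and 100% = median of positive control wells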
# Target sequence (Q61009 whole entry, looked up): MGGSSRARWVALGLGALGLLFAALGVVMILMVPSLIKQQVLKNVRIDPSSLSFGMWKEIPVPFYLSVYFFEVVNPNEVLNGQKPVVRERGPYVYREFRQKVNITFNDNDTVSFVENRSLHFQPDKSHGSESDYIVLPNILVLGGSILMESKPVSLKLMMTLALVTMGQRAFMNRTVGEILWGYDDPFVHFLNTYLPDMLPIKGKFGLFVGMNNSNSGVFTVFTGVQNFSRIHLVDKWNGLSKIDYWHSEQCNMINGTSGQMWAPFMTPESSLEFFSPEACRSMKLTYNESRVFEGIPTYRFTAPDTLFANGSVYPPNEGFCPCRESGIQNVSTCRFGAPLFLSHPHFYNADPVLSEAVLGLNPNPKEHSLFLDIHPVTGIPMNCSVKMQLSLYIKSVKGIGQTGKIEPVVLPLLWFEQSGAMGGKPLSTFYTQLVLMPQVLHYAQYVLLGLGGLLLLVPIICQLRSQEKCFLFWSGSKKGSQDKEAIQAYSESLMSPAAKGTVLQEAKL
# TMEM16A inh = mouse TMEM16A channel inhibition, primary screen; 310,000 tested, 1.2% active; HEK293 TMEM16A/YFP iodide influx fluorescence, ionomycin; AID 588511; normalized B-score (activity score, 25-100; higher = stronger inhibition) at 10 µM; Q8BHY3;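 active = ratio plate-corrected score three or more library SD toward inhibition, starting fluorescence score within five deviations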;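 note: score derived from kinetic fluorescence span divided by baseline fluorescence per well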
# Kir21 block = blocks the mouse Kir2.1 inward-rectifier potassium channel; P35561; HEK293-Kir2.1, FluxOR thallium flux fluorescence; stronger effect = lower value; B-score at 10 µM; 310,000 tested, 0.85% active;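 active = fluorescence ratio B-score at or below minus 3 SD of library scores, with starting-brightness B-score within 2 SD, cut at about -4.2 in these data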;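 note: channel flux triggered by added potassium and thallium sulfate stimulus; B-score of peak minus minimum fluorescence over baseline after thallium stimulus; more negative B-score means stronger Kir2.1 block with less thallium influx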
# ANO1 activ = activators or potentiators of mouse TMEM16A chloride channel; 340,000 tested, 0.3% active; B-score at 10 µM; Q8BHY3; HEK293 TMEM16A/YFP-H148Q/I152L, iodide quench fluorescence; stronger effect = lower value;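 active = fluorescence-ratio B-score plate-corrected deviation score at least 3 library SD below zero, with starting fluorescence score within 5 deviations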;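 note: channel opened by trigger with iodide after compound preincubation; score built on the fluorescence ratio of max minus min over baseline; more negative score means more quench and so TMEM16A activation or potentiation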
# SR-BI DiI-HDL act = enhances SR-BI lipid uptake from DiI-HDL; CHO ldlA[mSR-BI] cells, DiI-HDL uptake fluorescence, 3 h; 100 = double the neutral-control signal; activation, % at 12.5 µM; 320,000 tested, 0.096% active;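 active = mean replicate activation of at least 60% and every replicate at or above 60%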;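 note: 0% = median plate neutral-control signal and 100% = twice that signal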
#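 System: CHO ldlA[mSR-BI] cells / Medium: HEPES-buffered (25 mM, pH 7.4) F12 plus 0.5% BSA / Probe or stimulus: labelled HDL, 10 µg/mL / Doses: single compound concentration, delivered by pin transfer / Schedule: 3 h, 37 °C / Measured by: DiI fluorescence, bottom read / Measure: cell-associated DiI fluorescence as measure of HDL uptake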
# DNA FID counter = counter-screen for HCV NS3 helicase inhibitors: DNA intercalator displacement. DNA fluorescent intercalator displacement, fluorescence. inhibition, % at 7.9 µM. 290,000 tested, 0.17% active. AID 1845; in the data active = inhibition above about 37%;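 note: 0% = vehicle and 100% = reference compound; higher means more ethidium bromide displaced from hairpin DNA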
# The depositor's hits bear a star; i = inactive; . = no result given. Shown are actives, neighbours in structure and some others; about 3% of the full set was active somewhere.
SMILES,SR-BI HDL uptake,TMEM16A inh,Kir21 block,ANO1 activ,SR-BI DiI-HDL act,DNA FID counter
COc1cc(NC(=O)[C@@H]2CCCN(S(=O)(=O)c3cccc4cccnc34)C2)cc(OC)c1OC,21.1,25*,.,i,-21.1,.
CCOc1ccc(Nc2nc(N3CCOCC3)nc(N3CCOCC3)n2)cc1,46.5,i,1.68,i,-46.5,-37.3
CCOc1ccccc1NC(=S)NCCc1ccccc1,25.4,i,-3.15,-5.24*,-25.4,-8.9
COc1ccc(-c2cc(C(=O)N/N=C/c3ccc(OC)c(COCC(F)(F)C(F)F)c3)c3ccccc3n2)c(OC)c1,79.5*,i,-0.02,i,-79.5,-11.4
CCOc1cc(S(=O)(=O)N(Cc2ccccc2)Cc2ccccc2)c(OCC)cc1-n1cnnn1,4.4,.,0.05,i,-4.4,-2.5
O=C(CCNC(=O)c1ccccc1Cl)Nc1cccc(S(=O)(=O)N2CCOCC2)c1,-0.3,.,.,i,0.3,.
CCOC(=O)CS(=O)(=O)c1nc(-c2ccccc2)cc(C(F)(F)F)n1,98.0*,i,-7.09*,i,-98.0,-15.2
Cc1ccc(NC(=O)NNC(=O)c2cc3ccccc3cc2O)c(C)c1,50.5,i,-2.25,i,-50.4,-19.3
C/C(=N/NC(=O)c1ccncc1)c1ccc(NC(=O)c2ccc(Cl)cc2Cl)cc1,31.4,i,0.02,i,-31.4,-29.6
CS(=O)(=O)NCCNc1ncc(C(F)(F)F)cc1Cl,-3.7,i,0.03,i,3.7,1.5
Cc1cc(C(=O)N/N=C/c2cc(Br)ccc2OC(=O)c2ccccc2)n[nH]1,45.0,i,.,i,-45.0,-0.3
Cc1ccc(NC(=O)c2cc(S(=O)(=O)N3CCCC3)cn2C)cc1,8.3,i,1.02,i,-8.3,-24.2
COc1ccc(C(C)=O)cc1COC(=O)CNC(=O)c1ccc(Cl)cc1,58.9,i,0.1,i,-58.9,-12.6
C/C(=N\NC(=O)c1ccc(C)cc1)c1c(C)[nH]n(-c2ccccc2)c1=O,124.6*,i,0.1,i,-124.6,-18.5
Cc1ccsc1/C=N/NC(=O)c1ccc(-n2cccc2)cc1,77.0*,i,-0.4,i,-77.0,-2.2
C#CCNC(=O)C1=C[C@@H](C)[C@H](CCCO)[C@@H](OCC)O1,-22.2,i,0.55,i,22.2,.
CC(C)N1CCN(C(=O)C2CCC(=O)N(CCc3cccc(F)c3)C2)CC1 (configuration not stated),30.2,.,-3.03,i,-30.2,-6.1
COc1ccc(C(CCNCc2ccc(F)cc2)c2ccc(F)cc2)cc1 (configuration not stated),5.0,i,-4.95*,i,-5.0,9.4
CN(C)CCNc1c2c(nc3ccccc13)CCC2,5.6,i,0.21,i,-5.6,45.0*
COc1ccc(CNC(=O)COC(=O)Cc2ccc(Br)cc2)cc1,-8.1,.,.,i,8.1,.
C#CCOCCOCCOCCNc1nc(N2CCN(C(=O)CCCCCCCCCCNC(=O)[C@@H](CCC(=O)O)n3cc(CCCCCN)nn3)CC2)nc(N2CCN(C(=O)CCCCCCCCCCNC(=O)[C@H](CCCCN)n3cc(C[C@@H](C)CC)nn3)CC2)n1,19.7,100*,.,-5.73*,-19.7,.
Cc1cccc2sc(N(CCCN(C)C)C(=O)c3ccc(Cl)s3)nc12,.,i,-5.4*,i,.,13.2
CC(C)CNS(=O)(=O)c1ccc(CCC(=O)N2CCN(Cc3ccccc3)CC2)cc1,21.4,i,-1.68,i,-21.4,-8.8
OC1(C#Cc2c(-c3ccsc3)oc3ccc(N4CCOCC4)cc23)CCCCC1,29.8,i,-0.32,i,-29.8,.
CN(CC(=O)Nc1cc(S(=O)(=O)N2CCCC2)ccc1Cl)Cc1ccc2c(c1)OCO2,51.9,.,.,i,-51.9,.
SMILES,SR-BI HDL uptake,TMEM16A inh,Kir21 block,ANO1 activ,SR-BI DiI-HDL act,DNA FID counter
CC(C)N(Cc1ccccc1)C(=O)COC(=O)C1CCCCC1,-11.9,.,.,i,11.9,.
CN(C)C(CNC(=O)CSc1nc2sc3c(c2c(=O)n1C)CCCC3)c1ccccc1 (configuration not stated),-23.4,.,.,i,23.4,.
CCc1ccccc1OCC(=O)Nc1cccc(S(=O)(=O)NC2=NCCC2)c1,-4.9,.,.,i,4.9,.
O=C(CN1C(=O)c2cccc3cccc1c23)N1CCN(Cc2ccc3c(c2)OCO3)CC1,15.6,i,-1.96,i,-15.6,-18.1
Cn1cccc1/C=N\NC(=O)c1cncc(Br)c1,.,i,0.54,i,.,-12.7
COc1cccc(Oc2ccc(N/C=C/C(=O)C(C)(C)C)cc2)c1,27.5,25*,-0.51,i,-27.5,-0.8
CC1CCN(S(=O)(=O)c2ccc3c(c2)CC(C)N3C(=O)C2CCC2)CC1 (configuration not stated),4.8,25*,-0.1,i,-4.8,-42.2
Cc1ccc(C)c(OC(=O)C2CSC3(C)CCC(=O)N23)c1C (configuration not stated),13.7,.,.,i,-13.7,.
CC(C)n1cc(/C(N)=N/O)c(=O)n(Cc2ccccc2)c1=O,.,i,1.81,i,.,-0.9
Cc1cc(Nc2nc3ccccc3[nH]c2=O)n(-c2ccccc2)n1,15.9,i,.,i,-15.9,-6.1
CCc1ccc(S(=O)(=O)/N=C2\C=C(Nc3ccc(O)cc3)C(=O)c3ccccc32)cc1,63.1,i,0.33,i,-63.1,32.8
C/C(=N\NC(=O)c1ccccc1)c1c(C)[nH]n(-c2ccccc2)c1=O,125.6*,i,-0.9,i,-125.6,-4.7
CSc1ccc(CNC(=O)CCn2ccc3cc(S(=O)(=O)N4CCCC4)ccc32)cc1,8.6,i,-0.84,i,-8.6,-40.4
CC(=O)N(CCC(c1ccccc1)c1ccco1)Cc1cccs1 (configuration not stated),-44.6,i,-8.84*,i,44.6,-38.9
CS(=O)(=O)c1nc(-c2cccs2)cc(C(F)(F)F)n1,.,i,-5.97*,.,.,1.3
Oc1ccc(Br)cc1-c1cc(-c2ccc(Cl)cc2)n[nH]1,75.3*,i,-0.15,i,-75.3,4.3
Cc1cccc(C)c1NC(=O)CNC(=O)c1ccc(COc2ccccc2)cc1,9.6,.,.,i,-9.6,.
COc1ccccc1-n1c(-c2ccccc2)c[n+]2c1CCc1ccccc1-2,-28.0,i,-13.6*,i,28.0,4.5
CCOc1ccccc1/C=N/NC(=O)c1ccc(Cn2cc([N+](=O)[O-])cn2)o1,86.7*,i,1.72,i,-86.7,-11.1
O=C(OCC(=O)N1N=C(c2ccc(Cl)cc2)CC1c1ccco1)c1cncc(Br)c1 (configuration not stated),29.2,.,.,i,-29.2,.

# Source: PubChem BioAssay
